For orientation: half-life means the time in which the quantity being followed falls by half. As a reminder, the Emax is the greatest response seen or fitted, relative to the assay's reference.

Molecules are shown by their SMILES. The source made the active and inactive calls. The calls are words filed in the database; no cut-off is given here. Where a SMILES comes first, the peptide text is derived from it. The star is where a group is joined. Oleoyl = CCCCCCCC/C=C\CCCCCCCC(=O)*

The values below come from ChEMBL document CHEMBL4219135, “Discovery of Hydrolysis-Resistant Isoindoline N-Acyl Amino Acid Analogues that Stimulate Mitochondrial Respiration” (J Med Chem, 2018).

A short description of data set [1]: Half life in mouse liver microsomes at 1 uM after 60 mins in presence of NADPH by LC-MS/MS analysis. The data set is classed as ADME, microsome. Summed up:
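Test compound at 1 μM with 1 mg/mL mouse liver microsomes in 100 mM KPi pH 7.4, 37C with shaking; started with NADPH (1 mM final), -NADPH controls included. Samples at 0, 5, 10, 20, 40, 60 min quenched in 5X acetonitrile, filtered, LC-MS/MS; data log transformed to half-life.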

The test system of data set [2] is C2C12. The data set can be described thus: Uncoupling activity in mouse C2C12 cells assessed as induction of SLC25-mediated mitochondrial respiration at 50 uM mixed for 2 mins measured after 2 mins post mixing relative to basal oligomycin-treated respiration. Type of data set: cell-based. Summed up: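 C2C12 cells seeded 35,000/well, assayed next day in Seahorse XF24 respiration buffer (DMEM, pyruvate, 20 mM glucose) after 1 h CO2-free. Sequential injections: oligomycin 1 μM, compound 50 μM, FCCP 0.2 μM, rotenone 3 μM final; cycles of 2 min mix, 2 min measure. Cycle 6 set to 100%; maximal respiration over cycles 7–15 reported. n=3–6.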

The target in data set [3] is T1, N-fatty-acyl-amino acid synthase/hydrolase PM20D1 (Mus musculus, UniProt Q8C165).
T1 sequence (Q8C165 whole entry): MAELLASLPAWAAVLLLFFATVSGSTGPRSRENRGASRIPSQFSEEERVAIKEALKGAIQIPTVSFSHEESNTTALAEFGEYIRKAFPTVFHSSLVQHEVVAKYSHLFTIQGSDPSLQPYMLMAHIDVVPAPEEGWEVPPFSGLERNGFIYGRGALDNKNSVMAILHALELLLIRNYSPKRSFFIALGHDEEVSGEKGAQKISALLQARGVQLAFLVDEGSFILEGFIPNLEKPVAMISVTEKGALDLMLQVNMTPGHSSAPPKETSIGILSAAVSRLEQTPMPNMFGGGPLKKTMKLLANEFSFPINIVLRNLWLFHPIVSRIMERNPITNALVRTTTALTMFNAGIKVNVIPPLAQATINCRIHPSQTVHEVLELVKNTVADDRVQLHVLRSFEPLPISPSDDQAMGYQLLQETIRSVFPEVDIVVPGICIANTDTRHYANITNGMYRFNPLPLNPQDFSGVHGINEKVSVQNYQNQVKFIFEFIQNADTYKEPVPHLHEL
Briefly: Metabolic stability assessed as recombinant mouse 6xHis/FLAG-tagged PM20D1-mediated hydrolysis by measuring parent compound remaining at 100 nmol after 1 hr by LC-MS method. Type of data set: ADME. To be noted: in the assay text read “at 10 nmol” for “at 100 nmol”. The gist of the method: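 Murine PM20D1–6xHis-Flag expressed transiently in 293T cells, Flag-M2 purified from serum-free conditioned medium. 10 nmol compound in 100 μl PBS (100 μM) with enzyme or PBS, 1 h at 37 °C; quenched in chloroform:methanol with d31-palmitate internal standard; intact substrate and released fatty acid quantified by LC-MS. Means ± SEM, n=3.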

Data set [4] deals with Mus musculus. Briefly: Anti-obesity activity against DIO mouse assessed as reduction in body weight gain by measuring net weight change at 5 mg/kg, ip administered daily for 7 consecutive days (reference value: 1.1 +/- 0.1 g). The data set is classed as functional, organism-based.
For data set [5], the system named is Mus musculus. The data set can be described thus: Anti-obesity activity against DIO mouse assessed as blood glucose levels at 25 mg/kg, ip administered daily for 7 consecutive days measured after 2 hrs post last dose (reference value: 204 +/- 7 mg/dl). Type of data set: functional.
The subject of data set [6] is Mus musculus. Briefly: Anti-obesity activity against DIO mouse assessed as reduction in body weight gain by measuring net weight change at 10 mg/kg, ip administered daily for 7 consecutive days (reference value: 1.1 +/- 0.1 g). Type of data set: functional.
The test system of data set [7] is Mus musculus. The data set can be described thus: Anti-obesity activity against DIO mouse assessed as reduction in body weight gain by measuring net weight change at 25 mg/kg, ip administered daily for 7 consecutive days (reference value: 1.1 +/- 0.1 g). Type of data set: functional.
Data set [8] has as its system Mus musculus. Briefly: Anti-obesity activity against DIO mouse assessed as reduction in food intake at 25 mg/kg, ip administered daily for 7 consecutive days. The data set is classed as functional, organism-based.
The test system of data set [9] is Mus musculus. The data set can be described thus: Anti-obesity activity against ip dosed DIO mouse assessed as reduction in body weight gain administered daily for 7 consecutive days. Type of data set: functional, organism-based.

For `CCCCCCCC/C=C\CCCCCCCC(=O)N[C@@H](Cc1ccc(O)cc1)C(=O)O`, the half-life at 1 µM in data set [1] turned out to be 0.133 h. Also, in data set [2], the Emax came to 105%.
Take `CCCCCCCC/C=C\CCCCCCCC(=O)N[C@H](Cc1ccccc1)C(=O)O`: the Emax in data set [2] came to 173%.
On the same count and under the same terms, the same measure for `CCCCCCCC/C=C\CCCCCCCCNC(=O)NCC(=O)O`: 104%; for `CCCCCCCC/C=C\CCCCCCCC(=O)N1c2ccccc2C[C@H]1C(=O)O`: 146%; for `CCCCCCCC/C=C\CCCCCCCC(=O)NCC(=O)NCC(=O)O` (Oleoyl-Gly-Gly-OH): 206%.
`CCCCCCCC/C=C\CCCCCCCC(=O)NCCC(=O)O`: the Emax in data set [2] came to 185%.
Still for that read-out and setting: then `CCCCCCCCCCCCCCCCCCCC(=O)N[C@@H](Cc1ccccc1)C(=O)O`, with 95%; and `CCCCCCCC/C=C\CCCCCCCC(=O)N1CCCC[C@H]1C(=O)O`, with 174%.
Turning to `CCCCCCCC/C=C\CCCCCCCC(=O)N1Cc2ccccc2[C@@H]1C(=O)O`, in data set [1], the half-life at 1 µM is 1.07 h. Further, the Emax in data set [2] came to 190%. Further, in data set [3], the Stability result is “Stable”.
For `CCCCCCCC/C=C\CCCCCCCC(=O)N[C@@H](Cc1ccccc1)C(=O)O`, the Emax in data set [2] came to 161%.
As for `CC/C=C\C/C=C\C/C=C\C/C=C\C/C=C\CCCC(=O)N[C@@H](Cc1ccccc1)C(=O)O`, the Emax in data set [2] is 259%.
As to `CCCCC/C=C\C/C=C\CCCCCCCC(=O)N[C@@H](Cc1ccccc1)C(=O)O`, the Emax in [2] came to 218%.
Consider `CCCCC/C=C\C/C=C\CCCCCCCC(=O)N1Cc2ccccc2[C@@H]1C(=O)O`, for which the half-life at 1 µM in data set [1] is 1.07 h. Further, the outcome in data set [4] and in [8] was inactive. The Activity in data set [5] was 172 mg/dL; in data set [6], 0.2 g; in [7], -1.2 g; in data set [9], “Dose-dependent effect”. Moreover, the Emax in data set [2] worked out at 190%. In data set [3], the Stability entry was “Stable”.
`CCCCCCCC/C=C\CCCCCCCC(=O)N1CCC[C@H]1C(=O)O`: the Emax in data set [2] was 182%.
For `CCCCCCCCCCCCCCCCCC(=O)N[C@@H](Cc1ccccc1)C(=O)O`, the maximal response (Emax) in data set [2] came to 148%.
For the molecule `CCCCCCCC/C=C\CCCCCCCC(=O)NCCc1ccccc1`, in data set [2], the Emax was found to be 104%.
On the same count and under the same terms, the same measure for `CCCCCCCC/C=C\CCCCCCCC(=O)N[C@@H](Cc1c[nH]c2ccccc12)C(=O)O`: 147%.
Consider `CCCCCCCC/C=C\CCCCCCCC(=O)N[C@@H](CC(C)C)C(=O)O`, for which, in [1], the half-life at 1 µM was found to be 0.133 h. Further, the Emax in [2] turned out to be 178%.
On to `CCC/C=C\C/C=C\C/C=C\CCCCCCC(=O)N[C@@H](Cc1ccccc1)C(=O)O`, for which, in data set [2], the Emax was found to be 109%.
On to `CCCCC/C=C\C/C=C\CCCCCCCC(=O)N1Cc2ccccc2[C@H]1C(=O)O`, for which the half-life at 1 µM in data set [1] worked out at 1.07 h. In [2], the Emax is 185%. Besides, in data set [3], the Stability result is “Stable”.
Take `CCCCCCCC/C=C/CCCCCCCC(=O)N[C@@H](Cc1ccccc1)C(=O)O`: the Emax in data set [2] was 107%.
As to `CC/C=C\C/C=C\C/C=C\C/C=C\C/C=C\C/C=C\CCC(=O)N[C@@H](Cc1ccccc1)C(=O)O`, in data set [2], the Emax came out at 166%.
On the same count and under the same terms, then `CCCCCCCCCCCC(=O)N[C@@H](Cc1ccccc1)C(=O)O`, with 96%.
For the molecule `CCCCCCCC/C=C\CCCCCCCCCC(=O)N[C@@H](Cc1ccccc1)C(=O)O`, the Emax in data set [2] was 103%.
For the molecule `CCCCCCCC/C=C\CCCCCCCC(=O)N[C@@H](CCC(=O)O)C(=O)O`, the Emax in data set [2] turned out to be 106%.
Turning to `CCCCCCCC/C=C\CCCCCCCC(=O)N[C@H](C(=O)O)[C@@H](C)CC`, in [1], the half-life at 1 µM is 0.133 h. Moreover, the Emax in data set [2] stood at 167%.
On to `CCCCCCCCCCCCCCCC(=O)N[C@@H](Cc1ccccc1)C(=O)O`, for which the maximal response (Emax) in data set [2] worked out at 180%.
`CCCCCCCC/C=C\CCCCCCCC(=O)N1Cc2ccccc2C[C@H]1C(=O)O`: the Emax in [2] turned out to be 187%.
As to `CCCCCCCC/C=C\CCCCCCCC(=O)N[C@@H](CCC(N)=O)C(=O)O`, the Emax in data set [2] came to 164%.
For `CCCCCCCC/C=C\CCCCCCCC(=O)N1Cc2ccccc2[C@H]1C(=O)O`, in data set [1], the half-life at 1 µM turned out to be 1.07 h. The Emax in data set [2] was 240%. In addition, the Stability entry in [3] is “Stable”.
With `CCCCCCCCCCCCCCCCCCCCCC(=O)N[C@@H](Cc1ccccc1)C(=O)O`, the Emax in [2] is 100%.
On to `CCCCCC/C=C\CCCCCCCCCC(=O)N[C@@H](Cc1ccccc1)C(=O)O`, for which, in data set [2], the Emax amounted to 115%.
On to `CCCCCCCC/C=C\CCCCCCCCNC(=O)N[C@@H](Cc1ccccc1)C(=O)O`, for which the Emax in [2] worked out at 97%.
For `CCCCCCCCCCC/C=C\CCCCC(=O)N[C@@H](Cc1ccccc1)C(=O)O`, in [2], the Emax is 110%.
Regarding `CCCCCCCC/C=C\CCCCCCCC(=O)N1CCc2ccccc2C1C(=O)O` (stereo not drawn), the Emax in data set [2] was found to be 216%.
Still for that read-out and setting: then `CCCCC/C=C\C/C=C\C/C=C\C/C=C\CCCC(=O)N[C@@H](Cc1ccccc1)C(=O)O`, with 200%.
